Hits are enriched below; roughly 3.1% of the tested compounds scored in any of these assays.
hERG protect: hERG (human) protection from proarrhythmic block. Q12809. AID 1511. 310,000 compounds, 0.51% hits. activation (rescue from dofetilide block), less the hit threshold, % at 10 µM. CHO-hERG, FluxOR thallium flux, dofetilide IC70 present;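 active = activation above the mean of controls blocked by dofetilide plus 5 SD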;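 also: thallium influx through hERG after potassium depolarization seen as dye fluorescence rise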
KCNK9 block: human KCNK9 channel inhibition | Q9NPC2 | HEK293 KCNK9, FluxOR thallium flux fluorescence; active compounds read low | B-score at 10 µM | 310,000 compounds, 1.2% hits | AID 488922;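 active = ratio B-score over 3 SD below the library mean, with starting fluorescence within 5 SD of its mean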;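 also: negative B-score means less thallium flux so channel inhibition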
KCNQ1 pot: potentiators or activators of human KCNQ1 potassium channel; 310,000 compounds, 0.35% hits; P51787; CHO-K1 KCNQ1, thallium flux FluxOR fluorescence; active compounds read high; B-score at 10 µM;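 active = fluorescence ratio B-score, a plate-corrected score, at least three library SD, with initial intensity B-score within 5 SD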
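Doses: Single concentration per compound, DMSO matched to controls | Test system: KCNQ1-transfected CHO-K1 cells | Timing: 90 min dye loading and 20 min compound exposure, both at room temperature | Measured by: Kinetic FluxOR thallium fluorescence, 10-s 1-Hz baseline, 110-s post-stimulus read | Medium: Assay buffer with matched DMSO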
KCNQ1 inh: human KCNQ1 channel inhibition; P51787; AID 2642; CHO-K1 KCNQ1, FluxOR thallium flux fluorescence; active compounds read high; 310,000 compounds, 1.3% hits; B-score at 10 µM;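 active = compounds whose thallium flux B-score, printed positive for inhibition, exceeds three library SD while starting fluorescence stays within three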;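 also: channel opened by potassium depolarization with thallium stimulus after 20 min compound exposure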
KCNK3 block: human KCNK3 channel inhibition, primary screen | CHO-KCNK3 thallium flux, FluxOR fluorescence; active compounds read low | B-score at 10 µM | O14649 | 340,000 compounds, 0.84% hits;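 active = B-score under library mean minus 4 SD, starting fluorescence ratio at most library mean plus 5 SD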;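 also: more negative B-score means stronger inhibition of thallium flux through KCNK3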
Each line names hits and unclear results; the compound was inactive in the other large screens.

Cc1onc(-c2ccccc2Cl)c1C(=O)Nc1nnc(-c2cccc([N+](=O)[O-])c2)s1	KCNQ1 inh 11
C=CCn1c(=NC(=O)CN2C(=O)CCC2=O)sc2cccc(OC)c21	none
O=C(Nc1ccc2[nH]c(=S)sc2c1)c1ccccc1	KCNQ1 pot 12
CC(C)N(C)Cc1cn(C)nc1-c1ccc(Oc2ccccc2)cc1	none
CCn1c(SCC(=O)Nc2nc3ccc(C)cc3s2)nc2c(c1=O)SC(C)C2 (stereo not given)	KCNK3 block -11
O=[N+]([O-])c1ccc(/C([O-])=C(/C(=S)NCc2ccco2)[n+]2ccccc2)cc1	KCNQ1 pot 8
NC(=O)COC(=O)c1ccccc1OCc1ccccc1Cl	none
Cn1nc(C(F)(F)F)cc1-c1ccc(/C=C(\C#N)C(=O)c2ccccc2)s1	KCNQ1 inh 8
CC(C)(C)C1=CC(=O)C(=O)C(C(C)(C)C)=C1	KCNK9 block -7.4, KCNQ1 inh 6
Cc1ccc(S(=O)(=O)N2CCOCC2)cc1NC(=O)COC(=O)CCOc1ccc(C(C)(C)C)cc1	KCNQ1 inh 8
CCc1nonc1NC(=O)COc1ccc(Cl)c(C)c1	KCNQ1 inh 6
CCCCN=C(NNc1ccc(Br)cc1)C(=O)OCC	KCNK9 block -7.57
C=CC[C@@H]1C=C[C@H](O/N=C/[C@@H](NS(=O)(=O)c2ccc(C)cc2)[C@H](C)/C=C/CC(=O)OC)[C@@H](CO)O1	none (no result: KCNK3 block)
O=C1CCC(O)CCN1CCSc1ccccc1 (stereo not given)	none
CN(Cc1ccccc1)Cc1ccccc1C(O)c1ccccc1 (stereo not given)	none (no result: hERG protect, KCNK9 block, KCNQ1 pot, KCNQ1 inh)
CN(CC(=O)Nc1cccc(F)c1)CC(=O)Nc1cccc(S(=O)(=O)N(C)c2ccccc2)c1	KCNK3 block -9.3 (no result: hERG protect, KCNK9 block, KCNQ1 pot, KCNQ1 inh)
Oc1ccc(N2CCN(c3ncnc4sc(-c5ccccc5)cc34)CC2)cc1	none
CCCC(=O)Nc1ccc(OCC(O)CNC(C)C)c(C(C)=O)c1 (stereo not given)	KCNQ1 pot 9
CCC(OC(=O)c1cccs1)C(=O)NCc1ccco1 (stereo not given)	hERG protect 51
O=C(Nc1nccs1)c1ccc([N+](=O)[O-])cc1	none
CCCCn1c(N)c(N(Cc2ccccc2OC)C(=O)CCSC)c(=O)[nH]c1=O	none
CC(=O)N1CCN(c2nc(-c3cccs3)nc3ccccc23)CC1	none
Cc1ccc(S(=O)(=O)N2CCOCC2)cc1NC(=O)COC(=O)c1cccnc1Cl	hERG protect 35.0
O=C1OC(c2ccccc2)(c2ccc(O)cc2)c2ccccc21 (stereo not given)	none (no result: hERG protect, KCNK9 block, KCNQ1 pot, KCNQ1 inh)
C=CCNc1nnc(SCC(=O)N2CCC(C(N)=O)CC2)s1	KCNQ1 pot 9
CCN(CC)CC(=O)Nc1ccc2c(c1)Nc1ccccc1CC2	KCNQ1 pot 8
CCN(CC)c1ccc(/C=C(/C#N)C(=O)NC(C)C)o1	none
O=C(Nc1cccc2c1C(=O)NC2=O)c1cccnc1Cl	hERG protect 6.1
O=c1c2cc(Cl)ccc2nc(-c2ccc([N+](=O)[O-])cc2)n1O	hERG protect 21, KCNQ1 pot 13
Cc1ccccc1OC(C)C(=O)Nc1ccc(S(=O)(=O)Nc2nccs2)cc1 (stereo not given)	none
NC(=O)N/N=C/c1ccc2cccc(OCc3ccccc3)c2n1	none
NCC12CC3CC(C1)CC(c1ccc(Cl)cc1)(C3)C2	KCNK9 block -7.2
CC(C)CCNC(=O)C12CN(Cc3ccccc3)CC1C(c1ccc([N+](=O)[O-])cc1)=NO2 (stereo not given)	none
CCOc1ccc(C(=O)Nc2cc(C)on2)cc1OCC	hERG protect 4.9
CN(C)C(=O)Nc1ccccc1CC[N+](=O)[O-]	none
CCCCCCNc1nc(NCc2ccco2)nc(OCC)n1	KCNK9 block -6.9
CCOC(=O)N1CCN(C(=O)C2CCC(=O)N(CCCN3CCCC3=O)C2)CC1 (stereo not given)	none
Cc1cc(N2CCC(C)CC2)c(F)cc1[N+](=O)[O-]	none
CC1CCN(C(=O)CSc2nnc(-c3cccnc3)o2)CC1	none
Cc1c(C=NNC(=O)c2ccc(Br)cc2)c2ccccn2c1C(=O)c1ccncc1	none (no result: hERG protect, KCNK9 block, KCNQ1 pot, KCNQ1 inh)
CC(=O)c1ccc(NC(=S)N2c3ccccc3CC2C)cc1 (stereo not given)	none
CCCCCCc1cc2cc(C(N)=O)c(=N)oc2cc1O	KCNQ1 inh 29 (no result: KCNK3 block)
COC(=O)C(Cc1ccccc1)NC(=O)CNC(=O)c1ccc(Br)cc1 (stereo not given)	KCNK9 block -7.1
CCCOc1ccc(/C=C/C(=O)Nc2ccc([N+](=O)[O-])cc2)cc1	KCNQ1 inh 7
Cn1nnnc1SCC(=O)N1c2ccccc2Sc2ccc(Cl)cc21	KCNK3 block -10 (no result: hERG protect, KCNK9 block, KCNQ1 pot, KCNQ1 inh)
Oc1ccc(C=NN=C2c3ccccc3-c3ccccc32)c(O)c1	KCNK3 block -8.78 (no result: hERG protect, KCNK9 block, KCNQ1 pot, KCNQ1 inh)
C=CCn1c(C)cc(C2=NNC(=NC(C)(C)C)SC2)c1C	KCNQ1 inh 8
COc1cc(/C=C2/C(=O)N(c3ccc(C(=O)O)cc3)N=C2C)cc(OC)c1O	none
COc1ccccc1C(=O)NNC(=O)C(=O)NC(C)(C)C	hERG protect 7.4, KCNQ1 pot 9
c1ccc(CCn2cccc2)nc1	none (no result: hERG protect, KCNK9 block, KCNQ1 pot, KCNQ1 inh)
c1coc(CNc2c3c(nc4ncnn24)CCCC3)c1	none
Cc1ccc(C)c(S(=O)(=O)N2CCN(C(=O)CCC(=O)NCc3ccc(Cl)cc3Cl)CC2)c1	none (no result: hERG protect, KCNK9 block, KCNQ1 pot, KCNQ1 inh)
O=C(NCCc1ccc(F)cc1)c1ccc(NS(=O)(=O)c2ccc3[nH]c(=O)[nH]c3c2)cc1	none
COc1ccc(C)cc1NC(=O)C(OC(=O)c1cnccn1)c1ccccc1 (stereo not given)	none
Cc1cc(C)nc(N/C(=N\S(=O)(=O)Cc2ccccc2)Nc2cccc(Cl)c2C)n1	none
Cc1ccc(C)c(/C=C(\C(=O)O)c2ccc(S(=O)(=O)N3CCCCC3)s2)c1	none
O=c1c2ccccc2nc(-c2ccc(Cl)c(Cl)c2)n1O	hERG protect 21, KCNQ1 pot 37
COc1cc(C(Nc2ccccn2)c2ccc3ccc(C)nc3c2O)cc(OC)c1O (stereo not given)	none
CCCOc1ccc(Cl)cc1/C=C1/C(=O)ON=C1C	none
CCn1c2ccccc2c2cc(NC(=O)c3cccc(OC)c3OC)ccc21	none
Oc1c(Br)cc(Br)cc1CNc1cnc2ccccc2c1	KCNQ1 inh 6
COc1ccc(CNC(=O)Cn2nc(C)n3cccc3c2=O)cc1	none
CCSc1nnc(NC(=O)c2c(-c3ccccc3Cl)noc2C)s1	none
COc1ccc2nc(/N=C/c3c(C)[nH]n(-c4ccc(C)cc4C)c3=O)sc2c1	hERG protect 56, KCNQ1 pot 28
CCn1c(CNC(=O)c2ccc3c(c2)OCO3)nnc1SCC(=O)Nc1cc(C)ccc1OC	KCNQ1 inh 8
N#C/C(=C/c1ccc(N2CCCCC2)o1)C(=O)Nc1ccc2ccccc2c1	none
O=C(Nc1ccc2[nH]c(=S)sc2c1)Nc1ccccc1F	hERG protect 11, KCNQ1 pot 15
CC(C)NC(=O)/C(C#N)=C\c1ccc(N(C)C)o1	KCNK9 block -7
